Calls of active or inactive are those of the source. The rule behind the calls is not given here.
Tests used:
Candida albicans = experiment: Antifungal activity against Candida albicans ATCC 90028 assessed as fungal growth inhibition at 32 ug/ml measured after 16 hrs by broth microdilution method; type: functional, organism-based
Cryptococcus neoformans = experiment: Antifungal activity against Cryptococcus neoformans var. grubii H99 ATCC […] as fungal growth inhibition at 32 ug/ml measured after 16 hrs by broth microdilution method; type: functional, organism-based; conditions: var. grubii H99 ATCC 208821
Klebsiella pneumoniae = experiment: Antibacterial activity against Klebsiella pneumoniae ATCC 700603 assessed as bacterial growth inhibition at 32 ug/ml measured after 16 hrs by broth microdilution method; type: functional, organism-based
[1] = Toxicity in Drosophila melanogaster assessed as survival rate at 0.25 to 1 mM; conditions: 1000 µM
Summary of the method: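 Drosophila SMART assay using third-instar larvae (72 ± 4 h) from ST and HB crosses. Larvae exposed in hydrated instant mashed-potato medium at 0.25, 0.5 and 1.0 mM final. Vehicle control: water with 1% Tween-80 and 3% ethanol. Survival of treated groups compared statistically with the vehicle control.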

Staphylococcus aureus [2] = experiment: Antibacterial activity against Staphylococcus aureus JE2 assessed as bacterial growth inhibition at 32 ug/ml measured after 16 hrs by broth microdilution method; type: functional, organism-based
Summary of the method: (§1)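 Broth microdilution in Mueller Hinton broth, triplicate. Direct colony suspension at 1.5 x 10^8 CFU/mL diluted to ~10^5 CFU/mL. Serial dilutions made from DMSO stocks at 1 mg/mL; vancomycin positive control, blank medium negative control. Incubated 16 h at optimum temperature. MIC is the lowest concentration without visible growth at 600 nm; mean of triplicate determinations.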

Staphylococcus aureus [3] = experiment: Antibacterial activity against methicillin-resistant Staphylococcus aureus ATCC 43300 assessed as bacterial growth inhibition at 32 ug/ml measured after 16 hrs by broth microdilution method; type: functional, organism-based
[4] = Mutagenicity in Drosophila melanogaster somatic cells assessed as frequency of clone formation in ST crosses at 0.25 to 1 mM by SMART assay; type: ADME; conditions: 1000 µM
Summary of the method: (§2)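 Drosophila SMART wing-spot assay, ST and HB crosses. Third-instar larvae (72 ± 4 h) placed on hydrated instant mashed potato medium containing compound at 0.25, 0.5 or 1.0 mM final. Negative control: water with 1% Tween-80 and 3% ethanol. Statistics by Frei and Würgler two-sided U test, P≤0.05.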

Acinetobacter baumannii = experiment: Antibacterial activity against Acinetobacter baumannii ATCC 19606 assessed as bacterial growth inhibition at 32 ug/ml measured after 16 hrs by broth microdilution method; type: functional, organism-based; conditions: ATCC 19606 = CIP 70.34 = JCM 6841
Escherichia coli [5] = experiment: Antibacterial activity against Escherichia coli K12 assessed as bacterial growth inhibition at 32 ug/ml measured after 16 hrs by broth microdilution method; type: functional, organism-based; conditions: K-12; summary of the method: as §1
[6] = Mutagenicity in Drosophila melanogaster somatic cells assessed as frequency of clone formation in HB crosses at 0.25 to 1 mM by SMART assay; type: ADME; conditions: 1000 µM; summary of the method: as §2
Chlamydia trachomatis [7] = experiment: Anti-chlamydial activity against Chlamydia trachomatis Serovar LGV-L2 infected in Hep2 cells assessed as reduction in chlamydial infectivity by measuring decrease in inclusion forming units at 50 ug/ml treated at 8 hrs post-infection and 24 hrs later re-infecting fresh Hep2 cells monolayer with infected cells and measured at 24 hrs post re-infection by immunofluorescence staining based microscopy analysis; type: functional, organism-based
Summary of the method: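 HEp-2 cells in DMEM with 10% FBS, infected with C. trachomatis L2 at MOI 1. Compounds added 8 hpi in triplicate; DMSO stocks at 50 mg/mL. At 24 hpi lysates collected in sucrose storage medium, frozen at −80 °C, and used to infect fresh HEp-2 monolayers in 10-fold dilutions. After 24 h, stained with goat anti-MOMP and Alexa488 secondary. Inclusions counted in 15 fields at 20x; IFU = mean count per field corrected for dilution.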

Escherichia coli [8] = experiment: Antibacterial activity against Escherichia coli ATCC 25922 assessed as bacterial growth inhibition at 32 ug/ml measured after 16 hrs by broth microdilution method; type: functional, organism-based
Pseudomonas aeruginosa = experiment: Antibacterial activity against Pseudomonas aeruginosa ATCC 27853 assessed as bacterial growth inhibition at 32 ug/ml measured after 16 hrs by broth microdilution method; type: functional, organism-based
Chlamydia trachomatis [9] = experiment: Anti-chlamydial activity against Chlamydia trachomatis Serovar LGV-L2 infected in Hep2 cells assessed as inhibition of chlamydial inclusion at 50 ug/ml treated at 8 hrs post infection and measured at 24 hrs post-infection by immunofluorescence assay; type: functional, organism-based
Summary of the method: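 HEp-2 cells infected with C. trachomatis serovar L2. Compounds at 50 μg/mL added 8 hpi; inclusion number and size assessed by immunofluorescence at 24 hpi against untreated cells. Cell morphology and viability checked by phase-contrast microscopy.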

Staphylococcus aureus [10] = experiment: Antibacterial activity against Staphylococcus aureus JE2 assessed as bacterial death up to 256 ug/ml measured after 16 hrs by broth microdilution method; type: functional, organism-based; summary of the method: as §1
Escherichia coli [11] = experiment: Antibacterial activity against Escherichia coli K12 assessed as bacterial death up to 256 ug/ml measured after 16 hrs by broth microdilution method; type: functional, organism-based; conditions: K-12; summary of the method: as §1
[12] = (§3) Activation of recombinant mouse C-terminal 6xHis-tagged ClpP expressed in Escherichia coli assessed as induction of casein degradation at 0.1 to 1 uM using FITC-labelled casein as substrate pretreated with enzyme for 30 mins followed by substrate addition and measured every 3 mins for 3 hrs in absence of AAA+ chaperone by fluorescence based tecan-plate reader assay
Summary of the method: (§4)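 Recombinant C-terminal His6-tagged ClpP, expressed in a clpAPX-null E. coli strain and purified (mammalian ClpP without mitochondrial signal, codon-optimized). ClpP at 1 or 0.1 μM (E. coli), 1 μM (human, mouse) or 6 μM (chlamydial ClpP1 and ClpP2) preincubated with compound or DMSO, 30 min, 32 °C, in HEPES pH 7.6/KCl/MgCl2/DTT/glycerol buffer. 20 μM FITC-casein then added. Fluorescence (ex 490/em 525 nm) read every 3 min for 3 h. At least three runs on at least two protein preparations.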

[13] = target: ATP-dependent Clp protease proteolytic subunit (Escherichia coli (strain K12)) (UniProt P0A6G7); experiment: as §3, with “recombinant” for “recombinant mouse C-terminal 6xHis-tagged ClpP expressed in”, “coli ClpP” for “coli”; summary of the method: as §4
[14] = as §3, with “human” for “mouse”; summary of the method: as §4

Chain of ATP-dependent Clp protease proteolytic subunit (Escherichia coli (strain K12)) (P0A6G7 whole entry): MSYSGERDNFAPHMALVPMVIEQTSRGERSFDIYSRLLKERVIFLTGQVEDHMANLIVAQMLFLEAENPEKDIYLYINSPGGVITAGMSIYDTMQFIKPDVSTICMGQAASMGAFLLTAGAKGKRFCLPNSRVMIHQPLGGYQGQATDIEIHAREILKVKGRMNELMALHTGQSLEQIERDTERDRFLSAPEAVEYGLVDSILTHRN

Row | Structure (SMILES) | inhibition (Candida albicans) | inhibition (Cryptococcus neoformans) | inhibition (Klebsiella pneumoniae) | Activity [1] | inhibition (Staphylococcus aureus [2]) | inhibition (Staphylococcus aureus [3]) | Activity [4] | inhibition (Acinetobacter baumannii) | inhibition (Escherichia coli [5]) | Activity [6] | inhibition (Chlamydia trachomatis [7]) | inhibition (Escherichia coli [8]) | inhibition (Pseudomonas aeruginosa) | inhibition (Chlamydia trachomatis [9]) | Activity (Staphylococcus aureus [10]) | Activity (Escherichia coli [11]) | Activity [12] | Activity [13] | Activity [14]
1 | CC(C)(C(=O)N1CCN(Cc2cccc(Cl)c2)CC1)S(=O)(=O)c1ccc(C(F)(F)F)cn1 | inactive | inactive | inactive | Non-Toxic | inactive | inactive | Non-Toxic | inactive | inactive | Non-Toxic | Active | inactive | inactive | Active |  |  |  |  | 
2 | Cc1ccccc1N1CCN(C(=O)C(C)(C)S(=O)(=O)c2ccc(C(F)(F)F)cn2)CC1 | inactive | inactive | inactive |  | inactive | inactive |  | inactive | inactive |  | Active | inactive | inactive | Active | inactive | inactive |  |  | 
3 | CC(C)(C(=O)NCCOc1ccccc1Cl)S(=O)(=O)c1ccccc1 | inactive | inactive | inactive | Non-Toxic | inactive | inactive |  | inactive | inactive |  |  | inactive | inactive | inactive |  |  |  |  | 
4 | CC(C)(C(=O)NCCSc1ccccc1Cl)S(=O)(=O)c1ccccc1 |  |  |  |  |  |  |  |  |  |  |  |  |  | inactive |  |  | Not Active | inactive | Not Active

Source: ChEMBL document CHEMBL4342502, “Synthesis and Antichlamydial Activity of Molecules Based on Dysregulators of Cylindrical Proteases” (J Med Chem, 2020)
